According to ChEMBL document CHEMBL5143713, “Multitarget, Selective Compound Design Yields Potent Inhibitors of a Kinetoplastid Pteridine Reductase 1” (J Med Chem, 2022):

Assays:
[1] = tested on: 786-0; assay: Mitochondrial toxicity in human 786-0 cells at 10 uM incubated with compound for 6 hrs followed by incubation with MitoTracker Red chloromethyl-X-rosamine dye for 45 mins by imaging analysis relative to control; assay type: cell-based; settings: 786-0, 6 h
Procedure, shortened: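 Tested at 10 μM. 786-O cells kept in RPMI-1640 with 2 mM glutamine, 10% FCS, streptomycin 100 μg/mL and penicillin G 100 U/mL. Mitochondrial toxicity read as MitoTracker Red (chloromethyl-X-rosamine) uptake by high-content imaging.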

[2] = target: Bifunctional dihydrofolate reductase-thymidylate synthase (Trypanosoma brucei brucei, UniProt Q27783); assay: Inhibition of recombinant Trypanosoma brucei DHFR-TS expressed in Escherichia coli BL21 (DE3) cells using dihydrofolate as substrate in presence of NADPH by spectrophotometric analysis
[3] = target: T1, Pteridine reductase, putative (Trypanosoma brucei, UniProt Q581W1); assay: Inhibition of recombinant Trypanosoma brucei PTR1 expressed in Escherichia coli BL21 (DE3) cells using H2B as substrate in presence of cytochrome c and NADPH by envision multilabel reader
T1 sequence (Q581W1 whole entry): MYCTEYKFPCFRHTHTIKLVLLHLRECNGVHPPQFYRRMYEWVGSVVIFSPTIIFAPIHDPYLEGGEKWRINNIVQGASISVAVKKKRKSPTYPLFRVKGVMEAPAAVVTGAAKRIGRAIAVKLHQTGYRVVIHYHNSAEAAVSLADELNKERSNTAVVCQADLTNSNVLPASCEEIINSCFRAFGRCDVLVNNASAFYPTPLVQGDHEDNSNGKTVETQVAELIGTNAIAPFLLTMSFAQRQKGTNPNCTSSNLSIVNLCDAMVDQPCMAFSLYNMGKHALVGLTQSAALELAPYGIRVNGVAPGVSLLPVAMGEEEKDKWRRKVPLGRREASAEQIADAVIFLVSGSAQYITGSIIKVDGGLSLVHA

[4] = tested on: A549; assay: Cytotoxicity against human A549 cells at 10 uM measured after 48 hrs by Celltiter-Glo assay relative to control; assay type: toxicity, cell-based; settings: a549, 48 h
Procedure, shortened: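 Tested at 10 μM. A549 cells grown in DMEM with 10% FCS, streptomycin 100 μg/mL and penicillin G 100 U/mL. Viability read as cellular ATP by CellTiter-Glo luminescence.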

[5] = target: CYP2D6 (Homo sapiens, UniProt P10635); assay: Inhibition of CYP2D6 (unknown origin) expressed in baculovirus-infected insect cells at 10 uM using CYP/Luciferin as substrate incubated for 30 mins in presence of NADPH by luminescence based analysis relative to control; assay type: ADME; settings: probe CYP/Luciferin
Procedure, shortened: (§1)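 Tested at 10 μM using microsomal preparations of each CYP isoform from baculovirus-infected insect cells on a luminescent P450-Glo platform. The enzyme acts on its substrate to give light, and a fall in luminescence indicates inhibition.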

[6] = target: Bifunctional dihydrofolate reductase-thymidylate synthase (Leishmania major, UniProt P07382); assay: Inhibition of recombinant Leishmania major DHFR-TS expressed in Escherichia coli BL21 (DE3) cells using dihydrofolate as substrate in presence of NADPH by spectrophotometric analysis
[7] = target: T2, Dihydrofolate reductase (Homo sapiens, UniProt P00374); assay: Inhibition of recombinant human DHFR expressed in Escherichia coli BL21 (DE3) cells using dihydrofolate as substrate in presence of NADPH by spectrophotometric analysis; assay type: toxicity
T2 sequence (P00374 whole entry): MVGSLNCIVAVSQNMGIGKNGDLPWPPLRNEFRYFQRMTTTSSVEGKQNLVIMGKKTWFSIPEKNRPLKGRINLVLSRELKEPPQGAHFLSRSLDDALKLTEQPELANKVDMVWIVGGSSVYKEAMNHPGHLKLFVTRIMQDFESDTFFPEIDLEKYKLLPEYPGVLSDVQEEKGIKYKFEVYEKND

[8] = target: T3, Pteridine reductase 1 (Leishmania major, UniProt Q01782); assay: Inhibition of recombinant Leishmania major PTR1 expressed in Escherichia coli BL21 (DE3) cells using H2B as substrate in presence of cytochrome c and NADPH by envision multilabel reader
T3 sequence (Q01782 whole entry): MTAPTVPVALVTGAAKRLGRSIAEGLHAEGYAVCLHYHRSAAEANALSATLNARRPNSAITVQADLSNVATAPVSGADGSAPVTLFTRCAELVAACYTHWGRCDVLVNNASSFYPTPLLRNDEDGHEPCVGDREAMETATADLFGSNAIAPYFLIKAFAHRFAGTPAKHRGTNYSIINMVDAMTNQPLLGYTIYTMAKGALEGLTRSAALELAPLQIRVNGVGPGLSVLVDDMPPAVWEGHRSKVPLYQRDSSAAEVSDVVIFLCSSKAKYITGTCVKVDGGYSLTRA

[9] = tested on: human DHFR versus Trypanosoma brucei PTR1; assay: Selectivity index, ratio of IC50 for human DHFR to IC50 for Trypanosoma brucei PTR1; assay type: toxicity; settings: read-out: Ratio IC50
[10] = tested on: human DHFR versus Leishmania major DHFR; assay: Selectivity index, ratio of IC50 for human DHFR to IC50 for Leishmania major DHFR; assay type: toxicity; settings: read-out: Ratio IC50
[11] = target: CYP2C9 (Homo sapiens, UniProt P11712); assay: Inhibition of CYP2C9 (unknown origin) expressed in baculovirus-infected insect cells at 10 uM using CYP/Luciferin as substrate incubated for 30 mins in presence of NADPH by luminescence based analysis relative to control; assay type: ADME; settings: probe CYP/Luciferin; procedure, shortened: as §1
[12] = tested on: human DHFR versus Trypanosoma brucei DHFR; assay: Selectivity index, ratio of IC50 for human DHFR to IC50 for Trypanosoma brucei DHFR; assay type: toxicity; settings: read-out: Ratio IC50
[13] = tested on: human DHFR versus Leishmania major PTR1; assay: Selectivity index, ratio of IC50 for human DHFR to IC50 for Leishmania major PTR1; assay type: toxicity; settings: read-out: Ratio IC50
[14] = target: CYP3A4 (Homo sapiens, UniProt P08684); assay: Inhibition of CYP3A4 (unknown origin) expressed in baculovirus-infected insect cells at 10 uM using CYP/Luciferin as substrate incubated for 30 mins in presence of NADPH by luminescence based analysis relative to control; assay type: ADME; settings: probe CYP/Luciferin; procedure, shortened: as §1
[15] = target: T4, CYP1A2 (Homo sapiens, UniProt P05177); assay: Inhibition of CYP1A2 (unknown origin) expressed in baculovirus-infected insect cells at 10 uM using CYP/Luciferin as substrate incubated for 30 mins in presence of NADPH by luminescence based analysis relative to control; assay type: ADME; settings: probe CYP/Luciferin; procedure, shortened: as §1
T4 sequence (P05177 whole entry): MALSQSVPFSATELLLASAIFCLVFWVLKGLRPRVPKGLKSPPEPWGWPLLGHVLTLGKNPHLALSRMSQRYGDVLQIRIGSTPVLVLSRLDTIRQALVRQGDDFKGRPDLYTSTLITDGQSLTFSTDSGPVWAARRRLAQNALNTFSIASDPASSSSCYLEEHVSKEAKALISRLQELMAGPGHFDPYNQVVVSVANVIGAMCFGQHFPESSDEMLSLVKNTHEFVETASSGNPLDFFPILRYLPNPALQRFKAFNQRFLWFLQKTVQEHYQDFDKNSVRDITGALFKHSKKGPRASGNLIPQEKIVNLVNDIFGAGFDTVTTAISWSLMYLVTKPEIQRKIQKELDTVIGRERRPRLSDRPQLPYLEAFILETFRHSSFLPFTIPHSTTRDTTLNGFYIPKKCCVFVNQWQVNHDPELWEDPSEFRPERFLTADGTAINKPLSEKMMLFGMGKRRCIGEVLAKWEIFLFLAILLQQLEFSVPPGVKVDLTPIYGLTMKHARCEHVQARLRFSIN

[16] = target: CYP2C19 (Homo sapiens, UniProt P33261); assay: Inhibition of CYP2C19 (unknown origin) expressed in baculovirus-infected insect cells at 10 uM using CYP/Luciferin as substrate incubated for 30 mins in presence of NADPH by luminescence based analysis relative to control; assay type: ADME; settings: probe CYP/Luciferin; procedure, shortened: as §1
[17] = (§2) Cytotoxicity against human THP-1 derived macrophages by colorimetric MTT assay; assay type: toxicity, cell-based, Macrophage; settings: THP-1 derived macrophages
Procedure, shortened: (§3)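 CC50 from at least three independent MTT colorimetric cytotoxicity runs on THP-1-derived macrophages. Selectivity index is CC50 (or lower CC50 interval estimate) divided by antiparasitic EC50.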

[18] = tested on: Trypanosoma brucei brucei; assay: Antitrypanosomal activity against bloodstream form of Trypanosoma brucei brucei Lister 427 assessed as parasite growth inhibition at 10 uM incubated for 72 hrs by resazurin dye based analysis relative to control; assay type: functional
[19] = tested on: Trypanosoma brucei brucei; assay: Antitrypanosomal activity against bloodstream form of Trypanosoma brucei brucei Lister 427 assessed as parasite growth inhibition incubated for 72 hrs by resazurin dye based analysis; assay type: functional, organism-based; settings: Lister 427, 72 h
[20] = target: Voltage-gated inwardly rectifying potassium channel KCNH2 (Homo sapiens, UniProt Q12809); assay: Inhibition of hERG potassium channel at 10 uM by fluorescence polarization assay relative to control; assay type: toxicity
Procedure, shortened: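 Tested at 10 μM. Fluorescence polarization readout using a hERG-containing membrane fraction and a red fluorescent high-affinity hERG tracer. Displacement of the tracer by the compound is measured.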

[21] = tested on: Macrophage; assay: as §2; assay type: toxicity, cell-based; settings: macrophage; procedure, shortened: as §3

Sequence of Bifunctional dihydrofolate reductase-thymidylate synthase (Trypanosoma brucei brucei, UniProt Q27783) (Q27783 whole entry): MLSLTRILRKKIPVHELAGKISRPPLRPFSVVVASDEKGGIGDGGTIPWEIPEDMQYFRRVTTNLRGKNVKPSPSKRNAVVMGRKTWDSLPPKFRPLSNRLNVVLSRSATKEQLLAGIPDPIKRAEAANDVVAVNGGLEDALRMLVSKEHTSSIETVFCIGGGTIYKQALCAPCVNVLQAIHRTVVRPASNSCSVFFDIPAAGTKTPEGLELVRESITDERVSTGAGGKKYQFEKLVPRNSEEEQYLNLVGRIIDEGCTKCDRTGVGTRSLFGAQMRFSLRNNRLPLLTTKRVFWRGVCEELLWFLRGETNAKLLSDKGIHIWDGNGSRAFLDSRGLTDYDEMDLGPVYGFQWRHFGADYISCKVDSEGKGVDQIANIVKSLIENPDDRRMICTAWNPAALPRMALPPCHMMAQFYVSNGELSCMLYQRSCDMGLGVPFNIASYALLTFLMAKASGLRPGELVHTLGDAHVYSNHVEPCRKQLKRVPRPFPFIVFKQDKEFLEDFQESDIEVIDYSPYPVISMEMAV
Sequence of Bifunctional dihydrofolate reductase-thymidylate synthase (Leishmania major, UniProt P07382) (P07382 whole entry): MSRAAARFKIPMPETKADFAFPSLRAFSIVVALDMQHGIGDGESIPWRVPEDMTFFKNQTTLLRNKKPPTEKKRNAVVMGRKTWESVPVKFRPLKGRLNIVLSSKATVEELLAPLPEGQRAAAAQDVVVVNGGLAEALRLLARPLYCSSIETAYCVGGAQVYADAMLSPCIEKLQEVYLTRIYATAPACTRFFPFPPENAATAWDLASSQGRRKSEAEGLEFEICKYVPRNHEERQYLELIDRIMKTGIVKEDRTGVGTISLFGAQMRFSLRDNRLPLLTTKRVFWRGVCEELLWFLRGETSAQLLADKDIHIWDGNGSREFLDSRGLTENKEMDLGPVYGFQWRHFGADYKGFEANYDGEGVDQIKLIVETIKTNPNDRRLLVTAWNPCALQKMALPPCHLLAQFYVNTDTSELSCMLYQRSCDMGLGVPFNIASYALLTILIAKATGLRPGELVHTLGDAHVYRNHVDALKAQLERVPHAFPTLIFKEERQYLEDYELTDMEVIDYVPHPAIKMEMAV
Sequence of CYP3A4 (P08684 whole entry): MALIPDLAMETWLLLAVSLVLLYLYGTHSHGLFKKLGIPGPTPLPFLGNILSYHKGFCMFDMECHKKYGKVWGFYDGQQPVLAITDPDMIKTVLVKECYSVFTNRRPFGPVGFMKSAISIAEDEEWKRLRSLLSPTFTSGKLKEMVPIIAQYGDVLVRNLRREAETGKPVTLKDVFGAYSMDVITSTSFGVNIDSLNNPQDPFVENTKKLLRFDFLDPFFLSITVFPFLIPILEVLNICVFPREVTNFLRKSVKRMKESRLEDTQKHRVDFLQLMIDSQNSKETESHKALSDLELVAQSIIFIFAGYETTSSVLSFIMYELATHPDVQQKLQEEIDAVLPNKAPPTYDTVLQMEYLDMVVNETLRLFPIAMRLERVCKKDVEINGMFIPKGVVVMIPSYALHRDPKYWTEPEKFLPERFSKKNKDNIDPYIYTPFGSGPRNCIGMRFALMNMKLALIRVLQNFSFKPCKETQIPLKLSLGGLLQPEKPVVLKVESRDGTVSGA
Sequence of CYP2D6 (P10635 whole entry, canonical isoform): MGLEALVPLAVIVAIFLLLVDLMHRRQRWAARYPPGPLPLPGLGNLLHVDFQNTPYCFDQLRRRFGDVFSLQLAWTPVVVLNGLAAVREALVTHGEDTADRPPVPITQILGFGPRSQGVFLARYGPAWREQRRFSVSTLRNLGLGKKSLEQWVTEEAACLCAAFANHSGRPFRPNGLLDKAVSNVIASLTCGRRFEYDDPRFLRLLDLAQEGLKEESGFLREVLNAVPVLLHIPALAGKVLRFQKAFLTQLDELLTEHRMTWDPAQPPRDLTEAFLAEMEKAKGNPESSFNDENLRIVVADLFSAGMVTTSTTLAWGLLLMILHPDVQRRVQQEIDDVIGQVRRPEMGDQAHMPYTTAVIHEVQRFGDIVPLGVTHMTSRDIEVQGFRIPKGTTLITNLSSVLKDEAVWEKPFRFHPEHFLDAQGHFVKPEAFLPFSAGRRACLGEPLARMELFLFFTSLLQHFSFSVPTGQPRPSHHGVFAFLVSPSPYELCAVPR
Sequence of Voltage-gated inwardly rectifying potassium channel KCNH2 (Q12809 whole entry): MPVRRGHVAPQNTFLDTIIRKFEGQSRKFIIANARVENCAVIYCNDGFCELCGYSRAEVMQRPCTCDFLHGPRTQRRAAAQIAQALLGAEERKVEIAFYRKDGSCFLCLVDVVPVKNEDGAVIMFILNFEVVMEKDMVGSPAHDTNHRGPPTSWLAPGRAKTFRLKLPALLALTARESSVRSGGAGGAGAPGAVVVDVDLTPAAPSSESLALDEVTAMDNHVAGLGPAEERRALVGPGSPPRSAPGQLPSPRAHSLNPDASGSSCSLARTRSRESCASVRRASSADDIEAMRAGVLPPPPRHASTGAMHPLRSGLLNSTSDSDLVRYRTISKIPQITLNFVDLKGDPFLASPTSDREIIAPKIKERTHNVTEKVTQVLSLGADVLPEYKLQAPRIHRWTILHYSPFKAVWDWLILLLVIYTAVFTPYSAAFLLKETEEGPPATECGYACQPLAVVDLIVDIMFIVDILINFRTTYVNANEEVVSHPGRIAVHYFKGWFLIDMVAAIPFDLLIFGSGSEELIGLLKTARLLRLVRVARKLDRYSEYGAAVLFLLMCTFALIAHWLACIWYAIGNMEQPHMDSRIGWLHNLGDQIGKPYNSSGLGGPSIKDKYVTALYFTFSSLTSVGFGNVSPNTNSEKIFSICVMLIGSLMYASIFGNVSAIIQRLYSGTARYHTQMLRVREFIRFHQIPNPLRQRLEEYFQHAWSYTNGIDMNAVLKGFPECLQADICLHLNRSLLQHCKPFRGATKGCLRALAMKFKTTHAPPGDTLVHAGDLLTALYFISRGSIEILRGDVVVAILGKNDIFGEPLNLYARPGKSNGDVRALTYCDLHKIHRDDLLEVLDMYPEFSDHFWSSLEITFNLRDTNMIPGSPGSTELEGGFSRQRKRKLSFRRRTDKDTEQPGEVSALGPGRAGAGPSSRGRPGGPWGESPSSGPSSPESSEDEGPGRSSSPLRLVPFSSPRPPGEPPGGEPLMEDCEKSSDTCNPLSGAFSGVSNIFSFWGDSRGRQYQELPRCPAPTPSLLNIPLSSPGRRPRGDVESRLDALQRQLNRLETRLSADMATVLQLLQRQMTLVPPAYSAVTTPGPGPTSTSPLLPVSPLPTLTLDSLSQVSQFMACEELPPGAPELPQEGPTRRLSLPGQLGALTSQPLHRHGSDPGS
Sequence of CYP2C19 (P33261 whole entry): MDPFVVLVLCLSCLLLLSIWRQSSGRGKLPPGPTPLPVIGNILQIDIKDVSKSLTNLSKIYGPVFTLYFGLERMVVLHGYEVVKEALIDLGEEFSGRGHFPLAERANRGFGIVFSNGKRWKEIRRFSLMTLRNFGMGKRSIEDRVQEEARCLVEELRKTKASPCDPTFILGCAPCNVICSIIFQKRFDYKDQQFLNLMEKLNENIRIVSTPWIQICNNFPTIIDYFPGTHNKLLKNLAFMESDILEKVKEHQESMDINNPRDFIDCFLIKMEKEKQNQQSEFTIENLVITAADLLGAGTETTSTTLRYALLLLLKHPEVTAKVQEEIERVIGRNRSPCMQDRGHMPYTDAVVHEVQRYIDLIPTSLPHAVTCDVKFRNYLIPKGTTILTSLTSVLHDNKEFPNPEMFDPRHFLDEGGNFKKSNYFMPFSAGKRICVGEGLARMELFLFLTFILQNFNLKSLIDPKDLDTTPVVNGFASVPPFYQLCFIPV
Sequence of CYP2C9 (P11712 whole entry): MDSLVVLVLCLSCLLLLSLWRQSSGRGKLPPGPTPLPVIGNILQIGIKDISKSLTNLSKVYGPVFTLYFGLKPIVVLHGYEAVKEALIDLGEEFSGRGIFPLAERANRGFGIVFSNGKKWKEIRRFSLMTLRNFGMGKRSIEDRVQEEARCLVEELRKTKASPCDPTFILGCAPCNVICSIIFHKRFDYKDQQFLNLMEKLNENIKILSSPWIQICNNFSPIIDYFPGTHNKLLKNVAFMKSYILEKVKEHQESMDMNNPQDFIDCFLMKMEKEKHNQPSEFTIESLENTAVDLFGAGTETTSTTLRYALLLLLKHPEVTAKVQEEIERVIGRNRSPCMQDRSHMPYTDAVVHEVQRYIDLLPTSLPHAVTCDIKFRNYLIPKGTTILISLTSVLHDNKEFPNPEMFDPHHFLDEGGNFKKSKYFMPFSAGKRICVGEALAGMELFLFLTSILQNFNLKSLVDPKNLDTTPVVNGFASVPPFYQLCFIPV

Structure (SMILES)	Activity [1] [%]	IC50 [2] [nM]	IC50 [3] [nM]	Activity [4] [%]	IC50 [6] [nM]	IC50 [7] [nM]	IC50 [8] [nM]	selectivity ratio [9]	selectivity ratio [10]	selectivity ratio [12]	selectivity ratio [13]	inhibition at 0.5 h, 10 µM [14] [%]	inhibition at 10 µM [18] [%]	further results
COC(=O)C1CCN(C(=O)c2ccc(N(CCO)Cc3cnc4nc(N)nc(N)c4n3)cc2)CC1	0	1260	200	100	1210									inhibition at 0.5 h, 10 µM [5]: 0%
COC(=O)C1CCN(C(=O)c2ccc(N(CCCO)Cc3cnc4nc(N)nc(N)c4n3)cc2)CC1	0	430	30	100	760	15000	220	500	20	35	68			inhibition at 0.5 h, 10 µM [11]: 17%
Nc1nc(N)c2nc(CNc3ccc(C(=O)c4ccccc4)cc3)cnc2n1	10	990	1		3260	6020	30	6020	2	6	201	17		
COC(=O)C1CCN(C(=O)Cc2ccc(NCc3cnc4nc(N)nc(N)c4n3)cc2)CC1	0	620	140	100	850	35000	1140	250	41	56	31			inhibition at 0.5 h, 10 µM [15]: 12%; inhibition at 0.5 h, 10 µM [16]: 12%
COc1ccc(Oc2ccc(CN(C)Cc3cnc4nc(N)nc(N)c4n3)cc2)cc1	1		150	15			450						100	CC50 [17]: 12500 nM; inhibition at 0.5 h, 10 µM [15]: 9%; EC50 [19]: 1300 nM
COC(=O)C1CCN(C(=O)c2ccc(N(Cc3ccccc3)Cc3cnc4nc(N)nc(N)c4n3)cc2)CC1	0	1200	< 0.1	100	910	73000	20	> 730000	80	61	3650			inhibition (INH) [20]: 45%
NC(=O)C1CCCN1C(=O)Cc1ccc(N(CCCO)Cc2cnc3nc(N)nc(N)c3n2)cc1 (stereo unspecified)		590	4		890		170					0	23	
CCN(Cc1cnc2nc(N)nc(N)c2n1)c1ccc(C(=O)c2ccccc2)cc1	0	340	< 0.1	0	230		50						78	CC50 [17]: 25000 nM; EC50 [19]: 660 nM
COc1ccc(Oc2ccc(CNCc3cnc4nc(N)nc(N)c4n3)cc2)cc1	0		520				260	192	1	1	385	33		
N=C(N)c1ccc(OCCCCCOc2ccc(C(=N)N)cc2)cc1 [PENTAMIDINE]														CC50 [21]: 10000 nM
